Laboratory results published in ChEMBL document CHEMBL3108700, “Designing anti-inflammatory drugs from parasitic worms: a synthetic small molecule analogue of the Acanthocheilonema viteae product ES-62 prevents development of collagen-induced arthritis” (J Med Chem, 2013).
Active and inactive are the calls of the source. The rule behind the calls is not given here.

Key:
[1] = target: T1, Toll-like receptor 9 (Mus musculus) (UniProt Q9EQU3); assay: Inhibition of TLR9 in BALB/c mouse BMDM assessed as downregulation of CpG-stimulated IL-6 level at 5 ug/ml preincubated for 18 hrs followed by CpG challenge measured after 24 hrs by ELISA relative to control
T1 sequence (whole entry): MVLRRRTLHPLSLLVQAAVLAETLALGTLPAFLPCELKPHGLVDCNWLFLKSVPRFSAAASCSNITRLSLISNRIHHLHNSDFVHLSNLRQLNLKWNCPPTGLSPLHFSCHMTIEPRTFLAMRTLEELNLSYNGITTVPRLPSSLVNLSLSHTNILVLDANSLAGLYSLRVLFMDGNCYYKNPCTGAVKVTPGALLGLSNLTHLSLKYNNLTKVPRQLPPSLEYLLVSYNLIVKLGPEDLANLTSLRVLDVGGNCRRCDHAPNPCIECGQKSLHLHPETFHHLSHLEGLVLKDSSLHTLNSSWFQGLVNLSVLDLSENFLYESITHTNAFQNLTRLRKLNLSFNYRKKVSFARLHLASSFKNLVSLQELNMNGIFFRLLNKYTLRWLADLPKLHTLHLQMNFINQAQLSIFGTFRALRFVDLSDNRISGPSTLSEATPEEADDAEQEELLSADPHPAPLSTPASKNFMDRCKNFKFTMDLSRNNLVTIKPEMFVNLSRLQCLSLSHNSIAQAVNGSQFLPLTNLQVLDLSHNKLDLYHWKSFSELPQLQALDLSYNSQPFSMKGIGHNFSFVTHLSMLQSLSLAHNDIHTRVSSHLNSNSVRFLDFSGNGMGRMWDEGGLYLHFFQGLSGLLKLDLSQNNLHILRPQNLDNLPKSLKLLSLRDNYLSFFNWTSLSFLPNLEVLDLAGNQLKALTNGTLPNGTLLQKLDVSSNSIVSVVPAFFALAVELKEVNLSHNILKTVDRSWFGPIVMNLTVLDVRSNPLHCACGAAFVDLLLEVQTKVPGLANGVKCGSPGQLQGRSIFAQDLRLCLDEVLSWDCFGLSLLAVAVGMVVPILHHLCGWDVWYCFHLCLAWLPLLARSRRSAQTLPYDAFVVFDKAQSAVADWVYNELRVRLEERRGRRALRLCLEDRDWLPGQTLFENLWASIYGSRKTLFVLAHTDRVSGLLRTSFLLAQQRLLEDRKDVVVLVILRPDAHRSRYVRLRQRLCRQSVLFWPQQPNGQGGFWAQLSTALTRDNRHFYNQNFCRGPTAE
In short: (§1)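 BALB/c male bone marrow macrophages were differentiated 7 days with L929 supernatant (≥99% CD11b+/F4/80+). Cells were plated at 2 × 10^5/well in triplicate, rested overnight, and given compounds at 5 μg/mL for 18 h. They were then stimulated with 100 ng/mL S. minnesota LPS, 10 ng/mL Pam3CSK4 (BLP) or 0.01 μM CpG for 24 h. Supernatant IL-12p40 and IL-6 were measured by ELISA (sensitivity 16 pg/mL).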

[2] = target: T2, TLR2/TLR6 (Mus musculus) (UniProt Q9QUN7+Q9EPW9); assay: Inhibition of TLR2/6 in BALB/c mouse BMDM assessed as downregulation of BLP-stimulated IL-12p40 level at 5 ug/ml preincubated for 18 hrs followed by BLP challenge measured after 24 hrs by ELISA relative to control; assay type: protein-complex assay; in short: as §1
[3] = target: T2, TLR2/TLR6 (Mus musculus); assay: Inhibition of TLR2/6 in BALB/c mouse BMDM assessed as downregulation of BLP-stimulated IL-6 level at 5 ug/ml preincubated for 18 hrs followed by BLP challenge measured after 24 hrs by ELISA relative to control; assay type: protein-complex assay; in short: as §1
[4] = target: T3, Toll-like receptor 4 (Mus musculus) (UniProt Q9QUK6); assay: Inhibition of TLR4 in BALB/c mouse BMDM assessed as downregulation of LPS-stimulated IL-12p40 level at 5 ug/ml preincubated for 18 hrs followed by LPS challenge measured after 24 hrs by ELISA relative to control; in short: as §1
T3 sequence (whole entry): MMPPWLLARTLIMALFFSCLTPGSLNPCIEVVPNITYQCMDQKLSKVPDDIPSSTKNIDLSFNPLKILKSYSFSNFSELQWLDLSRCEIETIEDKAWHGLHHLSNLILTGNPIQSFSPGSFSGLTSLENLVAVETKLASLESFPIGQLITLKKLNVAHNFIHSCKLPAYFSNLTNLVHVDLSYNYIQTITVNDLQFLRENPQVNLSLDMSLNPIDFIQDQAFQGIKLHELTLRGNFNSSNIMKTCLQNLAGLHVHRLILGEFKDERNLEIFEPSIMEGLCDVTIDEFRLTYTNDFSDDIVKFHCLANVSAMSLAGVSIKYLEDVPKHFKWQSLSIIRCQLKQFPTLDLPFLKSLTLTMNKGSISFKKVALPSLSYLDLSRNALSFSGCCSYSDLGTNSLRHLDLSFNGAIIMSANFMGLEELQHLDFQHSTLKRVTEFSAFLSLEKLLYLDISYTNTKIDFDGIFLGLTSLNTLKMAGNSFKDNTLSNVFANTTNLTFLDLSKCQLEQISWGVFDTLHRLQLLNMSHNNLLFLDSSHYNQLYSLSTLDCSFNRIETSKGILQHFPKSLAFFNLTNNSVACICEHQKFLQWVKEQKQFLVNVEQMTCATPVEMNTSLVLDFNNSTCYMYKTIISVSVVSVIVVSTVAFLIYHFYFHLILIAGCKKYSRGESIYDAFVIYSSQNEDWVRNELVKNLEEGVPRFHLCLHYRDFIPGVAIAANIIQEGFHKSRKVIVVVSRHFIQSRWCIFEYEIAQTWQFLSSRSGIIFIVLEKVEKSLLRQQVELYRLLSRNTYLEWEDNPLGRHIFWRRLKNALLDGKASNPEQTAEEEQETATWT

[5] = target: T3, Toll-like receptor 4 (Mus musculus); assay: Inhibition of TLR4 in BALB/c mouse BMDM assessed as downregulation of LPS-stimulated IL-6 level at 5 ug/ml preincubated for 18 hrs followed by LPS challenge measured after 24 hrs by ELISA relative to control; in short: as §1
[6] = target: T1, Toll-like receptor 9 (Mus musculus); assay: Inhibition of TLR9 in BALB/c mouse BMDM assessed as downregulation of CpG-stimulated IL-12p40 level at 5 ug/ml preincubated for 18 hrs followed by CpG challenge measured after 24 hrs by ELISA relative to control; in short: as §1

| Structure (SMILES) | inhibition [1] | inhibition [2] | inhibition [3] | inhibition [4] | inhibition [5] | inhibition [6] |
| --- | --- | --- | --- | --- | --- | --- |
| CN(C)CCS(=O)(=O)Nc1ccc(F)cc1 | inactive | inactive | inactive | Active | inactive | inactive |
| CN(C)CCNS(=O)(=O)Cc1ccc(/C=C/c2ccccc2)cc1 | inactive | Active | inactive | inactive | inactive | inactive |
| CN(C)CCNS(=O)(=O)Cc1ccc(Br)cc1 | inactive | inactive | inactive | inactive | inactive | inactive |
| Cc1ccc(CNS(=O)(=O)CCN(C)CCN(C)C)cc1 | Active | inactive | Active | Active | Active | inactive |
| O=S(=O)(CCN1CCSCC1)c1ccccc1 | inactive | inactive | inactive | Active | Active | inactive |
| O=[N+]([O-])c1ccc(CNS(=O)(=O)CCN2CCCC2)cc1 | inactive | inactive | inactive | inactive | inactive | inactive |
| CN(C)CCCNC(=O)Cc1ccccc1 | inactive | inactive | inactive | inactive | inactive | inactive |
| C[N+](C)(C)CCCS(=O)(=O)Cc1ccc(Br)cc1 | inactive | inactive | Active | inactive | Active | inactive |
| Cc1ccc(CS(=O)(=O)CC[N+](C)(C)C)cc1 | Active | Active | inactive | Active | inactive | Active |
| CC[C@H](C)NCCS(=O)(=O)Cc1ccc(Br)cc1 | inactive | Active | inactive | inactive | inactive | inactive |
| COc1cccc(C(=O)NCCN2CCCC2)c1 | Active | Active | inactive | Active | inactive | inactive |
| COc1ccc2c(CS(=O)(=O)NCCN3CCCC3)cc(=O)oc2c1 | inactive | Active | inactive | Active | inactive | inactive |
| Cc1ccc(CS(=O)(=O)CCCN(C)C)cc1 | inactive | inactive | inactive | inactive | inactive | inactive |
| O=[N+]([O-])c1ccc(CS(=O)(=O)NCCN2CCCC2)cc1 | inactive | inactive | inactive | inactive | inactive | inactive |
| CN(C)CCN(C)CCS(=O)(=O)c1ccccc1 | inactive | inactive | inactive | inactive | inactive | inactive |
| O=S(=O)(CCN1CCOCC1)Cc1ccc(F)cc1 | inactive | inactive | inactive | inactive | Active | inactive |
| Cc1ccc(CS(=O)(=O)CCCN2CCOCC2)cc1 | inactive | inactive | inactive | inactive | inactive | inactive |
| Cc1ccc(CS(=O)(=O)CC[N+]2(C)CCCC2)cc1 | inactive | Active | inactive | Active | inactive | inactive |
| O=S(=O)(CCN1CCCC1)Cc1ccc(F)cc1 | inactive | Active | inactive | inactive | inactive | inactive |
| Cc1ccc(CNS(=O)(=O)CCN2CCOCC2)cc1 | inactive | inactive | inactive | inactive | inactive | inactive |
| O=S(=O)(CCN1CCCC1)NCc1ccccc1 | inactive | inactive | inactive | inactive | inactive | inactive |
| Cc1ccc(CS(=O)(=O)CCC[N+]2(C)CCCC2)cc1 | inactive | inactive | inactive | inactive | inactive | inactive |
| O=S(=O)(CCN1CCCC1)NCc1ccc(Br)cc1 | inactive | inactive | inactive | inactive | inactive | inactive |
| O=S(=O)(CCCN1CCCC1)Cc1ccc(Br)cc1 | inactive | inactive | inactive | inactive | inactive | inactive |
